# ChEMBL document CHEMBL1136991, “Novel potent BRAF inhibitors: toward 1 nM compounds through optimization of the central phenyl ring” (J Med Chem, 2009)
# Experiments:
# [1] = Growth inhibition of human WM266.4 cells expressing BRAF V600E mutant after 5 days by SRB assay; format: functional; settings: WM 266-4, 120 h
# Method in brief: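 WM266.4 human melanoma cells, which are driven by mutant BRAF, were assayed for proliferation by sulforhodamine B (SRB) staining; the value is a GI50.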
# [2] = target: T1, Mitogen-activated protein kinase 15 (Homo sapiens) (UniProt Q8TD08); assay: Inhibition of ERK8 at 1 uM relative to control
# T1 sequence (whole entry): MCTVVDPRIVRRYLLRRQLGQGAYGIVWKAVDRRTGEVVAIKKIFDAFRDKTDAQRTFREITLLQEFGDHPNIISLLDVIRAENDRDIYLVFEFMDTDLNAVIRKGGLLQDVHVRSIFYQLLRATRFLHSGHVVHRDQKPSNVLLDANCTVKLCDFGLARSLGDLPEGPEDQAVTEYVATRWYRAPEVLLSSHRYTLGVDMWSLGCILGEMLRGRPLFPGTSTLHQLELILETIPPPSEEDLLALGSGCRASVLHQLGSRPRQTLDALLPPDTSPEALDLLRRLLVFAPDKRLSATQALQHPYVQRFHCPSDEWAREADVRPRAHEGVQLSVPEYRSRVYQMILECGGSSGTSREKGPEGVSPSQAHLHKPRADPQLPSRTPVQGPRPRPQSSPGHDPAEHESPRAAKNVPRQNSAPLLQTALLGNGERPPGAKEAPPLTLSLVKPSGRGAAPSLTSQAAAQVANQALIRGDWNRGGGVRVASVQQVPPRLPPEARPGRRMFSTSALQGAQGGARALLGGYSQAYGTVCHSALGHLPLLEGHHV
# [3] = target: RAC-beta serine/threonine-protein kinase (Homo sapiens) (UniProt P31751); assay: Inhibition of PKBbeta at 1 uM relative to control
# [4] = target: Tyrosine-protein kinase CSK (Homo sapiens) (UniProt P41240); assay: Inhibition of CSK at 1 uM relative to control
# [5] = target: Serine/threonine-protein kinase PLK1 (Homo sapiens) (UniProt P53350); assay: Inhibition of okadaic acid activated PLK1 at 1 uM relative to control
# [6] = target: Serine/threonine-protein kinase Nek6 (Homo sapiens) (UniProt Q9HC98); assay: Inhibition of NEK6 at 1 uM relative to control
# [7] = target: Ribosomal protein S6 kinase alpha-5 (Homo sapiens) (UniProt O75582); assay: Inhibition of MSK1 at 1 uM relative to control
# [8] = target: Serine/threonine-protein kinase pim-2 (Homo sapiens) (UniProt Q9P1W9); assay: Inhibition of PIM2 at 1 uM relative to control
# [9] = target: T2, Serine/threonine-protein kinase Sgk1 (Homo sapiens) (UniProt O00141); assay: Inhibition of SGK1 at 1 uM relative to control
# T2 sequence (whole entry): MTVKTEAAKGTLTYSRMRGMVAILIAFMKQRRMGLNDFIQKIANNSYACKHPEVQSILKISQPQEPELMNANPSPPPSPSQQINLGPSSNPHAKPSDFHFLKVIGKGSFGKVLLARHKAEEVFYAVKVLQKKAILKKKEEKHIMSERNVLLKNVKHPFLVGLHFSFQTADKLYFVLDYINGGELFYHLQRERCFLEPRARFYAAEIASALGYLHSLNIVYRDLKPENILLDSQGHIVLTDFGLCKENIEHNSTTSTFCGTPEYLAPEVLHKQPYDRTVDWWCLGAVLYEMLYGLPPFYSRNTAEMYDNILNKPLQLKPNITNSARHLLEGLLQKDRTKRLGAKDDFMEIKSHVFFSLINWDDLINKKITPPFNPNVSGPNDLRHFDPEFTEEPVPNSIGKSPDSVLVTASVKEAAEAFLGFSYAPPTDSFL
# [10] = target: MAP kinase-activated protein kinase 3 (Homo sapiens) (UniProt Q16644); assay: Inhibition of MAPKAP-K3 at 1 uM relative to control
# [11] = target: Cyclin-dependent kinase 2 (Homo sapiens) (UniProt P24941); assay: Inhibition of CDK2/cyclin A at 1 uM relative to control
# [12] = target: T3, Serine/threonine-protein kinase 3 (Homo sapiens) (UniProt Q13188); assay: Inhibition of MST2 at 1 uM relative to control
# T3 sequence (whole entry): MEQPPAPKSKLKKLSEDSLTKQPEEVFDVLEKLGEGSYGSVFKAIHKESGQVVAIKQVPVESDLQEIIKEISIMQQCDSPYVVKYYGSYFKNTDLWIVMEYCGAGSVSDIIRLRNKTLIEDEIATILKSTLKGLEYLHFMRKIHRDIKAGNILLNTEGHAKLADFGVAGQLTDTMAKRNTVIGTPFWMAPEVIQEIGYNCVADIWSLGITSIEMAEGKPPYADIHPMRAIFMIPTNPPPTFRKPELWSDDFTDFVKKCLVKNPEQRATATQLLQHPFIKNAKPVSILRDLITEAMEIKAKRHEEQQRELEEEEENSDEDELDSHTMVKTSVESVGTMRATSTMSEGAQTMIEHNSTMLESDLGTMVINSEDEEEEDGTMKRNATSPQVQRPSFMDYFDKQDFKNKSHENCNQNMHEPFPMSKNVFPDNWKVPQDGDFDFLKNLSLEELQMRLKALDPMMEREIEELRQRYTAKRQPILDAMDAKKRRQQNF
# [13] = target: MAP/microtubule affinity-regulating kinase 3 (Homo sapiens) (UniProt P27448); assay: Inhibition of MARK3 at 1 uM relative to control
# [14] = target: T4, Serine/threonine-protein kinase BRSK2 (Homo sapiens) (UniProt Q8IWQ3); assay: Inhibition of BRSK2 at 1 uM relative to control
# T4 sequence (whole entry): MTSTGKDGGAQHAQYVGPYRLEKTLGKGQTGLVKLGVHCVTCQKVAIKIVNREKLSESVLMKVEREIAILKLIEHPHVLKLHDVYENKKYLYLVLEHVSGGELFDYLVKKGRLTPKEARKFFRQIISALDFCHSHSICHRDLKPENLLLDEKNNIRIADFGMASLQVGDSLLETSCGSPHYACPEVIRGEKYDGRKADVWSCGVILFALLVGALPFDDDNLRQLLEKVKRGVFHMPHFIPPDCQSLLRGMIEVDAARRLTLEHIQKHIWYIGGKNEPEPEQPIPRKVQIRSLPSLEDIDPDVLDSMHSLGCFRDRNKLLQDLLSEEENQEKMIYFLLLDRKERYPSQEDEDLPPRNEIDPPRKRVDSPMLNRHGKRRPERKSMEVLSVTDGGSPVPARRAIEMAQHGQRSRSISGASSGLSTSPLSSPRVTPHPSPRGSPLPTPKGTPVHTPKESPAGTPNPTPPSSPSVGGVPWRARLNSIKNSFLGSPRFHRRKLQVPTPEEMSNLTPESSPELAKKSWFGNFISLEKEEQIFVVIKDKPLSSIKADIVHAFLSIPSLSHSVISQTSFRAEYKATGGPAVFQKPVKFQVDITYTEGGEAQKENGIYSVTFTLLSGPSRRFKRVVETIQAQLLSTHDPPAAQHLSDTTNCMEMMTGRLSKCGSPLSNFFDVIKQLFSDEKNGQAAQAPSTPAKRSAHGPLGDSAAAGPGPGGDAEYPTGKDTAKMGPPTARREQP
# Sequence of MAP/microtubule affinity-regulating kinase 3 (Homo sapiens) (P27448 whole entry, looked up): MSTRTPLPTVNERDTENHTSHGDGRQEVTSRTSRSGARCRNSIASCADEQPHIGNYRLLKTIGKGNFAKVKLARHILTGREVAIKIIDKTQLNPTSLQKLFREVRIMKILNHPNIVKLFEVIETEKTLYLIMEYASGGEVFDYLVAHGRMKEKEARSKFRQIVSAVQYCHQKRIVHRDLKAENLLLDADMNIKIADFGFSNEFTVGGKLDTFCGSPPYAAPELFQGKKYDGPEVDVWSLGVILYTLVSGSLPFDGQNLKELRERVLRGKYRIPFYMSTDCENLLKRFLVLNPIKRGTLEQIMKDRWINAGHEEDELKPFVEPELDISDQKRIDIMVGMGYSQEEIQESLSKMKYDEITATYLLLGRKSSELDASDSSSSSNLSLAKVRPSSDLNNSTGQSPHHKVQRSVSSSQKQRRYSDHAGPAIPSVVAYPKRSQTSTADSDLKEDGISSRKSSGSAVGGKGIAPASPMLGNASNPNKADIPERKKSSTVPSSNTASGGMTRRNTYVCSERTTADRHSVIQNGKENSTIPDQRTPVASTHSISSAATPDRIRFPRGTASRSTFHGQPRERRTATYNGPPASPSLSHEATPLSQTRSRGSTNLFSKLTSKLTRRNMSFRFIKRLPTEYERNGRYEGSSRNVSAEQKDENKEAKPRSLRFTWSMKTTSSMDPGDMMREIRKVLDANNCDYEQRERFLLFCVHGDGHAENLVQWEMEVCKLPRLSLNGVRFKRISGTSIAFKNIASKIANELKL
# Sequence of Serine/threonine-protein kinase Nek6 (Homo sapiens) (Q9HC98 whole entry): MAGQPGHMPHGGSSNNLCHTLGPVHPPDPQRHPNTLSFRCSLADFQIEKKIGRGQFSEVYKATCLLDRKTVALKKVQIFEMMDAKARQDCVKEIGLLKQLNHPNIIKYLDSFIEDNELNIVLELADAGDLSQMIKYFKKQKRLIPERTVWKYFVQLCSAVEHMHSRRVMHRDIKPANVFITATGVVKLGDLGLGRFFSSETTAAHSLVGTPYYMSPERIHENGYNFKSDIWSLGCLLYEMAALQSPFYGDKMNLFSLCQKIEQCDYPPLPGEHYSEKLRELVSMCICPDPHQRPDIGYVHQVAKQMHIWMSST
# Sequence of MAP kinase-activated protein kinase 3 (Homo sapiens) (Q16644 whole entry, looked up): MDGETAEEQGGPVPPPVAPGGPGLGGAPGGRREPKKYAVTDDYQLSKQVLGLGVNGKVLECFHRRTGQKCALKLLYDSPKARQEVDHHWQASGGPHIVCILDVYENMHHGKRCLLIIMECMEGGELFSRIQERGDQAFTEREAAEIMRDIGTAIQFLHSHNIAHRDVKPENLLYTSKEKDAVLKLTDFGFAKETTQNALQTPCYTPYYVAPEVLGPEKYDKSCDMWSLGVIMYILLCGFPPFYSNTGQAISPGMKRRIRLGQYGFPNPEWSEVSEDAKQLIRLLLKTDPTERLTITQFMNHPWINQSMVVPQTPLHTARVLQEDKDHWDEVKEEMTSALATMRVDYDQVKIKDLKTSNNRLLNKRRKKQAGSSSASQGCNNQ
# Sequence of Serine/threonine-protein kinase PLK1 (Homo sapiens) (P53350 whole entry): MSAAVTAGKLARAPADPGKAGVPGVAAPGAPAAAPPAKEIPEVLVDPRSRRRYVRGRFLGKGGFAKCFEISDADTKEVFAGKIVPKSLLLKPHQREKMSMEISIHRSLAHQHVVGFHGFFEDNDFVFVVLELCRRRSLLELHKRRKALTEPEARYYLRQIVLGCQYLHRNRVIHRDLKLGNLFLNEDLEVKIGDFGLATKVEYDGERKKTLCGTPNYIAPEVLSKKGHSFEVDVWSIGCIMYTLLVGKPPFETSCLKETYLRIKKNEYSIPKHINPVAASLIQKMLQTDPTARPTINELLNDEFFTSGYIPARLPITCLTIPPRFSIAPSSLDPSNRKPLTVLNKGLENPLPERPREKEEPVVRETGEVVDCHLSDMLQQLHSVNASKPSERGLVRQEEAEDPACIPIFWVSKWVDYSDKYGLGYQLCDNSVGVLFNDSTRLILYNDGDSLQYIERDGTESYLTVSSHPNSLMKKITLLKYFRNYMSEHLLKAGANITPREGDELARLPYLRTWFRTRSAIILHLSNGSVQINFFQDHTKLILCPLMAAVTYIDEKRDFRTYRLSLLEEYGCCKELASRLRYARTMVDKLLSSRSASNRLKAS
# Sequence of Serine/threonine-protein kinase pim-2 (Homo sapiens) (Q9P1W9 whole entry, looked up): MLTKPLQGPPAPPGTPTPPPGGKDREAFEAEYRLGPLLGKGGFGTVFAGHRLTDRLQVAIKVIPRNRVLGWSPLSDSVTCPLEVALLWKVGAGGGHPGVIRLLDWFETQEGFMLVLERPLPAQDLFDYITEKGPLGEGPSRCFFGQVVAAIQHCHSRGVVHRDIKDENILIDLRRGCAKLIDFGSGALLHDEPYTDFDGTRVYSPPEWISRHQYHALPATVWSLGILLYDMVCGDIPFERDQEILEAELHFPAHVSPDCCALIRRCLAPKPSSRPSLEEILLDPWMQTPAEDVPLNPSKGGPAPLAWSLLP
# Sequence of Ribosomal protein S6 kinase alpha-5 (Homo sapiens) (O75582 whole entry, looked up): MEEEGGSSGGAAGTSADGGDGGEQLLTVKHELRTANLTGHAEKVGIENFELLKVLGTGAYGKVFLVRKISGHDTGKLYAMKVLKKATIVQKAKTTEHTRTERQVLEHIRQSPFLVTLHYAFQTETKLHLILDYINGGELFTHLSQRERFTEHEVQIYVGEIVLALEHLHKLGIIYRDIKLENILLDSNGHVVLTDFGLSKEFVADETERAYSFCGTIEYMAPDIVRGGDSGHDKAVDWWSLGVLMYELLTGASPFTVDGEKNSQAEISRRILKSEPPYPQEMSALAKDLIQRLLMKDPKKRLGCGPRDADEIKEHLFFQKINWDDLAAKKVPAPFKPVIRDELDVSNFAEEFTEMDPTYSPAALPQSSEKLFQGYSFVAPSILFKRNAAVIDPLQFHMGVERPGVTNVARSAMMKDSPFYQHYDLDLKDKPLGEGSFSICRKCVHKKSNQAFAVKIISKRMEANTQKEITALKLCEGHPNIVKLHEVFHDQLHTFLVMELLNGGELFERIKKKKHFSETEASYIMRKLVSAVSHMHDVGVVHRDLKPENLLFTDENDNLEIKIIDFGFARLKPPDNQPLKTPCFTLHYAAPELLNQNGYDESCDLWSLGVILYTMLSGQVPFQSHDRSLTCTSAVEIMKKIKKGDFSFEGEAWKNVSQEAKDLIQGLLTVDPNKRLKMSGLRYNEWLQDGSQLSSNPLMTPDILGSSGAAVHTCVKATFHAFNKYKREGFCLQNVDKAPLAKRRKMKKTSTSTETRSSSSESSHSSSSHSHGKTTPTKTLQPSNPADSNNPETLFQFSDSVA
# Sequence of RAC-beta serine/threonine-protein kinase (Homo sapiens) (P31751 whole entry): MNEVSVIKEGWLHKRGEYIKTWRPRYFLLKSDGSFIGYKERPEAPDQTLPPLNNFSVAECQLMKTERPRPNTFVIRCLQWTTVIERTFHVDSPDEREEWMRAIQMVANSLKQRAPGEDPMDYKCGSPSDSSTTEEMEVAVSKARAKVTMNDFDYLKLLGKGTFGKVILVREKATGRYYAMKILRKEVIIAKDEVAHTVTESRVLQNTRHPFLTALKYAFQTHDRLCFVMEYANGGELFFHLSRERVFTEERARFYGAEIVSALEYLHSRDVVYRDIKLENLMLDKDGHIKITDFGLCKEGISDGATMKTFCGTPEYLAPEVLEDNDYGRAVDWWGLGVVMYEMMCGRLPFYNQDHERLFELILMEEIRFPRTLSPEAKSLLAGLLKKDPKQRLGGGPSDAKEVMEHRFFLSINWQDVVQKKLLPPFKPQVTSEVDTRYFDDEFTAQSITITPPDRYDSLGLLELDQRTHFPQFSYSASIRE
# Sequence of Tyrosine-protein kinase CSK (Homo sapiens) (P41240 2-450 limits assumed): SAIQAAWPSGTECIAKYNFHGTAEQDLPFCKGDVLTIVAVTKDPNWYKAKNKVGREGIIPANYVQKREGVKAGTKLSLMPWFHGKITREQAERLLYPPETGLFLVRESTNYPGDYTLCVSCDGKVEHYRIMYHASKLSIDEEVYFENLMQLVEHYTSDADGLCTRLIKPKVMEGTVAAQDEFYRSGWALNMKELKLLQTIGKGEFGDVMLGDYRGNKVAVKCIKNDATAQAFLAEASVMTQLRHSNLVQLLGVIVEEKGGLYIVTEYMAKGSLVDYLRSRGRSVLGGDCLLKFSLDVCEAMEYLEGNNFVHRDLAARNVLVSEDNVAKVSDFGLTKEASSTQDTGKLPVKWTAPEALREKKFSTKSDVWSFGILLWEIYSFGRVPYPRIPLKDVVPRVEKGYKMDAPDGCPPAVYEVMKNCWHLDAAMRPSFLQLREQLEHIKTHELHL
residual activity [3] [%],residual activity [4] [%],residual activity [5] [%],residual activity [6] [%],residual activity [7] [%],residual activity [8] [%],residual activity [9] [%],residual activity [10] [%],residual activity [11] [%],residual activity [12] [%],residual activity [13] [%],residual activity [14] [%],SMILES,GI50 [1] [nM],residual activity [2] [%]
100,< 25,100,100,100,100,100,100,100,75,75,50,CSc1cc(Oc2ccnc3[nH]c(=O)[nH]c23)ccc1NC(=O)Nc1cccc(C(F)(F)F)c1,1060,100
100,< 25,100,100,75,100,100,100,100,100,75,50,O=C(Nc1cc(C(F)(F)F)ccc1F)Nc1ccc(Oc2ccnc3[nH]c(=O)[nH]c23)c2ccccc12,290,100
75,50,75,75,75,100,100,100,100,75,100,75,CC(C)(C)c1cccc(NC(=O)Nc2ccc(Oc3ccnc4[nH]c(=O)[nH]c34)c3ccccc23)c1,3900,< 25
